Columns and labels:
Aorta [1] = experiment: Vasorelaxant activity in Sprague-Dawley rat aorta assessed as inhibition of phenylephrine-induced contraction after 15 to 20 mins; format: functional, tissue-based
How it was run: (§1)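 Aortic rings from male Sprague-Dawley rats (4–6 months, ~250 g), equilibrated at least 1 h, then precontracted isometrically with PE (1 µM). Once contraction stabilized (~20 min), compounds were added cumulatively at 15–20 min intervals, up to 300 µM. Vehicle-treated control tissues were run in parallel. Relaxation is expressed as % of PE contraction (Emax), n = 4. EC50 was taken as 50% of maximum relaxation, from nonlinear regression of concentration-response curves.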

Aorta [2] = experiment: Vasorelaxant activity in Sprague-Dawley rat aorta assessed as inhibition of phenylephrine-induced contraction after 15 to 20 mins relative to phenylephrine; format: functional; how it was run: as §1

SMILES | EC50 (Aorta [1]) | EC50 (Aorta [1]; read-out: pEC50 (converted)) | Emax (Aorta [2])
C=CCc1c(O)ccc2c1OC(c1ccc(O)cc1)CC2=O (racemic) | 26.9 µM | 26.9 µM | 87.2%
O=C1/C(=C/c2cccc(Br)c2)Oc2cc(O)cc(O)c21 |  |  | 59.2%
C=CCc1c(O)cc(O)c2c1OC(c1ccc(Cl)cc1)CC2=O (racemic) |  |  | 77.6%
C=CCc1c(O)ccc(C(=O)/C=C/c2ccc(O)cc2)c1O | 89.1 µM | 89.1 µM | 73.4%
C=CCc1c(O)cc(O)c2c1OC(c1cccc(Cl)c1)CC2=O (racemic) |  |  | 76.7%
O=C(/C=C/c1ccc2c(c1)OCO2)c1c(O)cc(O)cc1O | 22.5 µM | 22.4 µM | 104%
C=CCc1cc(O)cc2c1OC(c1ccc(O)cc1)CC2=O (racemic) | 34.5 µM | 33.9 µM | 95.3%
C=CCc1c(O)ccc2c1OC(c1ccc(Cl)cc1)CC2=O (racemic) | 142 µM | 145 µM | 70.8%
C=CCc1c(O)cc(O)c2c1OC(c1ccc(O)cc1)CC2=O (racemic) | 32.1 µM | 32.4 µM | 98.6%
O=C1CC(c2cccc(Br)c2)Oc2cc(O)cc(O)c21 (racemic) | 42.4 µM | 43.7 µM | 93.5%
O=C1CC(c2cccc(Br)c2)Oc2ccc(O)cc21 (racemic) | 38.5 µM | 38 µM | 91.8%
C=CCc1cc(O)cc2c(=O)cc(-c3ccc(O)cc3)oc12 | 51.3 µM | 51.3 µM | 67.3%
O=C(/C=C/c1cccc(Br)c1)c1c(O)cc(O)cc1O |  | 21.4 µM | 99.8%
C=CCc1c(O)cc(O)c2c1OC(c1cccc(Br)c1)CC2=O (racemic) |  |  | 78.8%
C=CCc1cc(O)cc2c1OC(c1cccc(O)c1)CC2=O (racemic) | 10.2 µM | 10.2 µM | 90.2%
O=c1c(O)c(-c2ccc(O)c(O)c2)oc2cc(O)cc(O)c12 [QUERCETIN] |  | 245 µM | 91.3%
C=CCc1cc(O)cc(C(=O)/C=C/c2ccc(O)cc2)c1O |  |  | 59.8%
O=C1/C(=C/c2ccc3c(c2)OCO3)Oc2cc(O)cc(O)c21 | 220 µM | 224 µM | 58.4%
O=c1cc(-c2cccc(Br)c2)oc2cc(O)cc(O)c12 | 36.8 µM | 36.3 µM | 84.3%
C=CCc1c(O)ccc2c1OC(c1ccc(O)c(OC)c1)CC2=O (racemic) |  |  | 85%
C=CCc1c(O)cc(O)c2c1OC(c1cccc(O)c1)CC2=O (racemic) | 37 µM | 36.3 µM | 97.8%
O=c1cc(-c2ccc3c(c2)OCO3)oc2cc(O)ccc12 | 81.7 µM | 81.3 µM | 82.1%
C=CCc1c(O)cc(O)c(C(=O)/C=C/c2ccc(O)cc2)c1O | 24 µM | 24 µM | 108%
O=C1CC(c2ccc3c(c2)OCO3)Oc2cc(O)cc(O)c21 (racemic) | 20.1 µM | 20 µM | 97.2%
C=CCc1c(O)ccc2c1OC(c1ccc3c(c1)OCO3)CC2=O (racemic) | 9.4 µM | 9.33 µM | 96.6%
C=CCc1cc(O)cc2c1OC(c1ccc(Cl)cc1)CC2=O (racemic) | 4.6 µM | 4.68 µM | 95.1%
C=CCc1c(O)cc(O)c2c1OC(c1ccc(OC)cc1)CC2=O (racemic) |  |  | 81%
C=CCc1c(O)ccc(C(=O)/C=C/c2ccc3c(c2)OCO3)c1O |  |  | 71.8%

From ChEMBL document CHEMBL1140852, “Synthesis, biological evaluation and quantitative structure-activities relationship of flavonoids as vasorelaxant agents” (Bioorg Med Chem, 2009)
